Hits are enriched below; roughly 1.3% of the tested compounds scored in any of these assays.
ARFGAP1 inh – rat ARFGAP1 inhibition; Q62848; Arfgap1-stimulated ARF1 GTP hydrolysis, GDP FP detection; inhibition, % at 16.5 µM; actives 0.26% (n = 360,000); AID 651572;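 active = inhibition above a per-plate limit, mean inhibition of low control wells plus 3 SD, cut at about 25% in these data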;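 also: 0% = DMSO wells with enzyme and 100% = wells lacking Arfgap1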
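Replicates: Single well per compound | Assay system: Truncated rat Arfgap1 GAP domain | Control set: No-Arfgap1 wells (100%) versus DMSO full-reaction wells (0%) | Times: Enzyme reaction 120 min at 25 °C after 20 min preincubation | Reagent: Human ARF1(Δ1-17)-GTP substrate | Measured by: Tracer-displacement fluorescence polarization with EDTA stop, 620/688 nm | Measure: Percent inhibition of Arfgap1-stimulated GTP hydrolysis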
ASAP1 GAP inh – blocks human ASAP1-stimulated Arf1 GTP hydrolysis. inhibition, % at 16.5 µM. GDP FP detection. Q9ULH1. actives 0.19% (n = 360,000); in the data active = inhibition above about 25%;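 also: 0% = vehicle with enzyme and substrate and 100% = no enzyme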
Target sequence (Q9ULH1 325-724 limits assumed): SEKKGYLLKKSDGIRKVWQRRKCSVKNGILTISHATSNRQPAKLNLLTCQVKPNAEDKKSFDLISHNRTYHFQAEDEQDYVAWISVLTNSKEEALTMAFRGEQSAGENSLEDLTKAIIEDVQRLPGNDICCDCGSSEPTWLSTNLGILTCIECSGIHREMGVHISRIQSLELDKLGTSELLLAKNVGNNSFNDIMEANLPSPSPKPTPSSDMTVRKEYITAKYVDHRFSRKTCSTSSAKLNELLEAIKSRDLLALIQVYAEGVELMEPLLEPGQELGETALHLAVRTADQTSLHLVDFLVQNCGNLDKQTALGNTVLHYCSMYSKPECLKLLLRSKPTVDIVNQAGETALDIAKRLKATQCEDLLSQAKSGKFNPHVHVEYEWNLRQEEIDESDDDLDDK
LEDGF integ inh – blocks HIV-1 LEDGF/p75-dependent DNA integration. TR-FRET IN-LEDGF/p75 DNA integration, Eu/Cy5. actives 0.64% (n = 370,000). inhibition, % at 3.7 µM;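 active = inhibition above the screen-wide mean plus 3 SD, cut at about 13% in these data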;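 also: signal is the Cy5 over europium emission ratio at 671 and 618 nm; 0% = plate median of compound wells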
Casp6 inh – inhibitors of human caspase-6; P55212; purified caspase-6, Z-VEID-R110 cleavage fluorescence; inhibition, % at 12.5 µM; actives 0.53% (n = 350,000);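 active = mean inhibition across replicates at least about 35%, with every replicate also reaching that limit, limit read from the data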;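 also: 0% = median of neutral control wells and 100% = no fluorescence left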
TDP2 absorb – blocks human TDP2 phosphodiesterase activity. recombinant TDP2, T5PNP hydrolysis, p-nitrophenol absorbance 415 nm. O95551. AID 720702. actives 0.34% (n = 370,000). inhibition, % at 12.8 µM;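 active = inhibition above the mean of all tested compounds plus 3 SD, set per campaign, cut at about 25% in these data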;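 also: 0% = DMSO with enzyme and 100% = buffer with substrate but no TDP2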
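System – recombinant human TDP2 · Amount – 120 nM TDP2 per well · Buffer or medium – Mg2+-containing Tris-HCl buffer, pH 7.5 · Reagent – T5PNP substrate, 5 mM · Dosing – 12.8 µM single point, 1% DMSO · Incubation – 2 h at 37 °C · Measured by – epi absorbance · Read-out basis – percent inhibition · Benchmarks – high control without enzyme, low control DMSO plus TDP2 · Repeats – singlicate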
Starred values were filed as active, the others as inactive; / = no result shown.

SMILES	ARFGAP1 inh	ASAP1 GAP inh	LEDGF integ inh	Casp6 inh	TDP2 absorb
COc1ccc(NC(=O)N(C)C[C@@H]2Oc3c(NS(=O)(=O)c4c(C)noc4C)cccc3C(=O)N([C@H](C)CO)C[C@@H]2C)cc1	/	/	/	-0.8	/
CC(=Cc1ccccc1)C=C1SC(=S)N(CCCC(=O)Nc2ccc(C(=O)O)cc2)C1=O	5.3	-2.4	-2.7	40.7*	8.2
O=C1CC(c2ccco2)CC(O)=C1C=Nc1ccccc1-c1ccccc1 (stereo unspecified)	1.3	5.6	2.5	-4.5	-4.1
CCN1C[C@@H](C)[C@H](OC)CN(C)C(=O)c2ccc(NC(=O)c3ccno3)cc2OC[C@H]1C	/	/	/	-1.3	/
CC(=O)Nc1cc(-c2ccc(N)nc2)cn2c(-c3cccc(C(F)(F)F)c3)cnc12	2.6	0.8	0.9	7.9	-2.2
CC(=O)c1cccc(NC(=O)C2CCN(S(C)(=O)=O)CC2)c1	9.6	-12.7	3.4	0.2	-0.3
COc1cc(/C=C(\C(=O)O)c2ccc(S(=O)(=O)N3CCCC3)s2)cc(OC)c1	16.2	-8.2	-0.7	41.2*	4.8
Cc1ccc(-c2[nH]nc(N)c2N=Nc2cccc(Cl)c2C)cc1	6.3	2.3	-0.1	/	4.0
Cc1cc(F)ccc1NCc1ccncc1	-5.7	3.7	-2.1	/	9.2
CC(C(=O)Nc1ccc(O)cc1C(=O)O)N1C(=O)/C(=C\c2cccs2)SC1=S (stereo unspecified)	4.5	5.9	0.2	46.4*	-6.8
O=C(Nc1ccc(O)cc1)c1ccccc1OCc1ccccc1	0.9	7.4	-1.5	-0.4	3.5
C=CC[C@H](CC(=O)N[C@H](CO)Cc1ccccc1)C(=O)N[C@@H](COC(=O)[C@@H](CC=C)Cc1ccc(F)cc1)Cc1c[nH]c2ccccc12	5.6	15.0	2.6	-3.7	-9.0
COc1cccc(C(=O)OCC(=O)Nc2sc3c(c2C(N)=O)CCC3)c1O	6.1	7.3	12.4	40.8*	-15.0
Cc1ccc(C(=O)CSc2nnc(-c3ccco3)n2C)cc1	6.8	-9.5	-1.8	2.2	6.7
CCC12CCCN3CCc4c(n(c5ccccc45)C(O)(C(=O)OC)C1)C32 (stereo unspecified)	-3.8	-7.3	1.0	59.5*	21.8
CC(C)NCC(O)c1ccc(O)c(O)c1 (stereo unspecified)	-1.8	2.3	-8.8	-10.0	7.0
COc1cc(CNCCNC(=O)c2cccs2)cc(OC)c1OC	3.5	10.6	-0.2	-3.4	28.2*
CCc1nc2c(OCCC3CCCCC3)cccn2c1N(C)C(=O)COc1ccccc1	-8.6	16.1	0.4	/	-10.6
C=CCNc1nc(Nc2cc(Cl)ccc2OC)nc(OC)n1	6.9	-1.9	-4.2	39.4*	-6.5
COc1ccc(CNC(=O)C2CCN(S(=O)(=O)c3ccc4nc5c(c(C(=O)O)c4c3)CCCC5)CC2)cc1	-2.6	1.5	1.1	54.0*	5.5
O=C1NCC(NC(=O)C(F)(F)F)c2cc3c(cc21)OCO3 (stereo unspecified)	0.3	-3.3	-4.4	2.0	7.2
C[C@H]1CN([C@@H](C)CO)C(=O)c2cccc(NC(=O)NC3CCCCC3)c2O[C@H]1CN(C)C(=O)Nc1ccccc1	/	/	/	0.9	/
O=C(Nc1nc(-c2ccco2)c(-c2ccco2)s1)c1cnccn1	-3.0	0.9	47.5*	16.8	2.6
O=C(/C=C/c1ccc(Cl)cc1)Nc1nccs1	0.4	11.5	-6.7	63.6*	-4.8
O=C1C(=O)N(Cc2cccnc2)C(c2ccc(Br)cc2)/C1=C(\O)c1ccc2c(c1)OCCO2 (stereo unspecified)	-1.9	-7.6	-1.7	1.5	-0.4
SMILES	ARFGAP1 inh	ASAP1 GAP inh	LEDGF integ inh	Casp6 inh	TDP2 absorb
Cn1cnc(S(=O)(=O)N2C[C@H](O)COC[C@H]3O[C@H](CC(=O)N4CCN(c5ccccc5)CC4)CC[C@@H]32)c1	/	/	/	-1.3	/
Cc1ccccc1-c1nn[nH]n1	-7.3	0.4	-2.3	/	-4.5
CSc1ccc(/C=C(\C(=O)O)c2ccc(S(=O)(=O)N3CCCCC3)s2)cc1	-2.9	9.2	8.3	43.6*	-7.3
CCCCN(C)CCCNC(=O)Cn1cc2c(n1)-c1c(oc(C(=O)N3CCCC3)c1C)CC2	-6.7	-4.1	-0.7	6.4	2.5
Cc1ccc(NC(=O)C(c2ccccc2)N2CCN(CC(=O)N3CCOCC3)CC2)cc1Cl (stereo unspecified)	2.5	8.3	-1.3	46.7*	6.8
N#C[C@@H]1[C@H](c2ccc(C3=CCCCC3)cc2)[C@@H](CO)N1S(=O)(=O)c1ccccc1	/	/	/	41.3*	/
O=[N+]([O-])c1ccc2nc(-c3ccccc3[N+](=O)[O-])[nH]c2c1	-5.4	0.2	-1.5	38.4*	6.7

Screening results as filed in PubChem BioAssay.
